Tests used:
Type in all cases: functional
OVCAR-5 [1] = experiment: Growth inhibition of human OVCAR5 cells at 50 uM after 48 hrs by sulpharhodamine B assay; conditions: OVCAR-5, 48 h, read-out: GI
Method in brief: (§1)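 This is the SRB protein-stain assay on adherent cells in RPMI-1640/MEM with 10% FCS. Each compound in DMSO (vehicle <0.2%) was applied at a single fixed concentration for 48 h. Cells were fixed with TCA and stained with SRB, and the dye was solubilised in Tris and read at 570/620 nm. Percent growth inhibition is relative to vehicle-treated controls, reported as mean ± SD of three experiments run in triplicate.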

HeLa [2] = experiment: Growth inhibition of human HeLa cells at 50 uM after 48 hrs by sulpharhodamine B assay; conditions: read-out: GI; method in brief: as §1
THP-1 [3] = experiment: Growth inhibition of human THP1 cells at 50 uM after 48 hrs by sulpharhodamine B assay; conditions: THP-1, 48 h, read-out: GI
Method in brief: (§2)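 Cells grown in RPMI-1640/MEM with 10% FCS, penicillin/streptomycin, 37 °C, 5% CO2. Seeded in 96-well plates, allowed to adhere overnight, then exposed 48 h to analogs in DMSO (vehicle <0.2% in controls). TCA-fixed, stained with 0.4% SRB in 1% acetic acid, dye solubilized in 10 mM Tris base, OD 570 nm (ref 620 nm). Mean ± SD of three experiments run in triplicate.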

PC-3 [4] = experiment: Growth inhibition of human PC3 cells at 50 uM after 48 hrs by sulpharhodamine B assay; conditions: PC-3, 48 h, read-out: GI; method in brief: as §2
MCF7 [5] = experiment: Growth inhibition of human MCF7 cells at 50 uM after 48 hrs by sulpharhodamine B assay; conditions: MCF7, 48 h, read-out: GI; method in brief: as §1
IMR-32 [6] = experiment: Growth inhibition of human IMR32 cells at 50 uM after 48 hrs by sulpharhodamine B assay; conditions: IMR-32, 48 h, read-out: GI; method in brief: as §1
A549 [7] = experiment: Growth inhibition of human A549 cells at 50 uM after 48 hrs by sulpharhodamine B assay; conditions: A549, 48 h, read-out: GI; method in brief: as §1
MCF7 [8] = experiment: Growth inhibition of human MCF7 cells at 30 uM after 48 hrs by sulpharhodamine B assay; conditions: MCF7, 48 h, read-out: GI; method in brief: as §1
IMR-32 [9] = experiment: Growth inhibition of human IMR32 cells at 30 uM after 48 hrs by sulpharhodamine B assay; conditions: IMR-32, 48 h, read-out: GI; method in brief: as §1
HEp-2 [10] = experiment: Growth inhibition of human Hep2 cells at 50 uM after 48 hrs by sulpharhodamine B assay; conditions: HEp-2, 48 h, read-out: GI; method in brief: as §1
OVCAR-5 [11] = experiment: Growth inhibition of human OVCAR5 cells at 30 uM after 48 hrs by sulpharhodamine B assay; conditions: OVCAR-5, 48 h, read-out: GI; method in brief: as §1
HEp-2 [12] = experiment: Growth inhibition of human Hep2 cells at 30 uM after 48 hrs by sulpharhodamine B assay; conditions: HEp-2, 48 h, read-out: GI; method in brief: as §1
HeLa [13] = experiment: Growth inhibition of human HeLa cells at 30 uM after 48 hrs by sulpharhodamine B assay; conditions: read-out: GI; method in brief: as §1
PC-3 [14] = experiment: Growth inhibition of human PC3 cells at 30 uM after 48 hrs by sulpharhodamine B assay; conditions: PC-3, 48 h, read-out: GI; method in brief: as §2
THP-1 [15] = experiment: Growth inhibition of human THP1 cells at 30 uM after 48 hrs by sulpharhodamine B assay; conditions: THP-1, 48 h, read-out: GI; method in brief: as §2
A549 [16] = experiment: Growth inhibition of human A549 cells at 30 uM after 48 hrs by sulpharhodamine B assay; conditions: A549, 48 h, read-out: GI; method in brief: as §1

Structure (SMILES)	inhibition of growth at 50 µM (OVCAR-5 [1])	inhibition of growth at 50 µM (HeLa [2])	inhibition of growth at 50 µM (THP-1 [3])	inhibition of growth at 50 µM (PC-3 [4])	inhibition of growth at 50 µM (MCF7 [5])	inhibition of growth at 50 µM (IMR-32 [6])	inhibition of growth at 50 µM (A549 [7])	inhibition of growth at 30 µM (MCF7 [8])	inhibition of growth at 30 µM (IMR-32 [9])	inhibition of growth at 50 µM (HEp-2 [10])	inhibition of growth at 30 µM (OVCAR-5 [11])	inhibition of growth at 30 µM (HEp-2 [12])	inhibition of growth at 30 µM (HeLa [13])	inhibition of growth at 30 µM (PC-3 [14])	inhibition of growth at 30 µM (THP-1 [15])	inhibition of growth at 30 µM (A549 [16])
C=C[C@@](C)(/C=C/c1ccc(OC(=O)CCCCCCC)cc1)CCC=C(C)C	42%	53%	62%	22%	12%	51%	15%									
C=C[C@@](C)(/C=C/c1ccc(OC(=O)CCCC)cc1)CCC=C(C)C	3%	23%	15%	42%	25%	21%	38%									
COc1ccc(/C=C/[C@@](C)(/C=C/c2ccc(O)cc2)CCC=C(C)C)cc1CO	38%	36%	58%	39%	42%	34%	41%									
COc1ccc(/C=C/C(C)(/C=C/c2ccc(OC)cc2)CCC=C(C)C)cc1	25%	11%	62%	29%	13%	27%	15%									
CC[C@](C)(CCCC(C)C)CCc1cc(Br)c(O)c(Br)c1	8%	42%	51%	50%	42%	21%	40%									
COc1ccccc1/C=C/[C@@](C)(/C=C/c1ccc(O)cc1)CCC=C(C)C	38%	50%	62%	46%	42%	68%	10%									
C=C[C@@](C)(/C=C/c1ccc(O)cc1)CC/C=C(/C)C=O	22%	40%	54%	51%	12%	53%	35%									
CC[C@](C)(CCCC(C)C)CCc1ccc(O)cc1	43%	42%	58%	40%	46%	53%	49%									
C=C[C@@](C)(/C=C/c1ccc(OC)cc1)CCC=C(C)C	37%	43%	45%	44%	18%	30%	12%	37%	23%	40%	29%	22%	28%	31%	29%	34%
COc1ccc(/C=C/[C@@](C)(/C=C/c2ccc(O)cc2)CCC=C(C)C)cc1C=O	33%	31%	45%	34%	36%	35%	32%									
C=C[C@@](C)(/C=C/c1ccc(OC(=O)CCCCC)cc1)CCC=C(C)C	13%	50%	54%	28%	18%	19%	58%									
C=C[C@@](C)(/C=C/c1ccc(OC(=O)CC)cc1)CCC=C(C)C	52%	48%	60%	54%	23%	63%	42%									

Source: ChEMBL document CHEMBL1944511, “Bakuchiol derivatives as novel and potent cytotoxic agents: a report” (Eur J Med Chem, 2012)
